Source: PubChem BioAssay
HMGR II inh: inhibitors of E. faecalis class II HMGR, primary screen, biochemical, Enterococcus faecalis; HMG-CoA reductase (Enterococcus faecalis, mvaE); purified E. faecalis HMGR, NADPH absorbance 340 nm kinetic; inhibition, % at 10 µM; hit rate 0.41% among 190,000; AID 1066, 2008;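 active = inhibition above a set limit, the median over all tested compounds plus 3 SD, cut at about 9.5% in these data; inconclusive = no clear call, values can overlap the other calls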;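 also: enzyme runs in reverse so mevalonate oxidation gives rising NADPH absorbance; 0% = complete reaction with DMSO and 100% = background rate lacking mevalonate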
PHOSPHO1 block: PubChem AID 1565; inhibition, % at 13.3 µM; recombinant PHOSPHO1, absorbance phosphatase assay; hit rate 1.1% among 290,000; Phosphoethanolamine/phosphocholine phosphatase (Homo sapiens), Q8TCT1; in the data active = inhibition above about 60%
RanGTP-Imp inh: inhibitors of RanGTP-importin-beta interaction, primary screen, biochemical, FRET, CFP-Ran, YFP-importin-beta, homogeneous | Ran GTPase (GTP-bound) - importin-beta complex | cell-free CFP-Ran/YFP-importin-beta FRET ratio | inhibition, % (test concentration not listed) | hit rate 1.1% among 300,000 | AID 2216, 2009;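 active = more than half of the replicate wells show a fall in the fluorescence ratio signal beyond about 16%, limit read from the data, passing the limit was not always enough; inconclusive = exactly half of the replicate wells pass the set limit; inactive = fewer than half of replicates pass the limit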;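 also: 0% = DMSO wells and 100% = Ran loaded with GDP instead of GTP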
Runt-CBFb FRET: inhibitors of RUNX1 Runt–CBFb binding, primary screen, biochemical, FRET, Cerulean-Runt, Venus-CBFb, uHTS | hit rate 0.46% among 220,000 | inhibition, % at 20 µM | AID 1496, 2009 | Cerulean-Runt/Venus-CBFb FRET ratio 530/480, 1 h;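 active = inhibition over about 50% at 20 µM in the single-dose screen, limit read from the data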;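 also: 0% = DMSO wells and 100% = excess unlabeled CBFb competitor control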
Target sequence (Q01196 whole entry, looked up): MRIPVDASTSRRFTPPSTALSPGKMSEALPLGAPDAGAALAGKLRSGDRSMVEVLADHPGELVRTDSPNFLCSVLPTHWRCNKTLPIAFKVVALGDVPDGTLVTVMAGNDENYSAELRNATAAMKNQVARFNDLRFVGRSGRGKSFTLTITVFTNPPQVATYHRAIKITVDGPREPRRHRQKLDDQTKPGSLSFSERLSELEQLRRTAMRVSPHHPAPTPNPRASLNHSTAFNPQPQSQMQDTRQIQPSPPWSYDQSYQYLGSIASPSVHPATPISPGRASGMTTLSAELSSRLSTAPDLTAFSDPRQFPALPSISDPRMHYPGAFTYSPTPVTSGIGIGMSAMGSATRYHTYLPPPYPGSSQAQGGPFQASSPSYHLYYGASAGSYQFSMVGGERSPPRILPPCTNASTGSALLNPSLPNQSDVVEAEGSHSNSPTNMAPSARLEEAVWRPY
Target sequence (Q13951 whole entry, looked up): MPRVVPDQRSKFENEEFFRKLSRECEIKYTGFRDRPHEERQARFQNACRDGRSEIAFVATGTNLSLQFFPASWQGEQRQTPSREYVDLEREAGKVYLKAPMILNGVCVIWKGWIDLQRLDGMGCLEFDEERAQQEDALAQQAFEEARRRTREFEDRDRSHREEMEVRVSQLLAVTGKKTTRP
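Doses: 20 µM compound in 1% DMSO | Material: Cerulean-labeled Runt domain protein | Amount: Each fluorescent fusion protein 100 nM | Schedule: Two 1 h room-temperature incubations shielded from light | Measured by: FRET fluorescence | Evaluation: Loss of energy transfer signal | Controls: Unlabeled CBFb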
Runt-SMMHC FRET: inhibitors of RUNX1 Runt–CBFb-SMMHC binding, primary screen, biochemical, FRET, Cerulean-Runt, Venus-CBFb-SMMHC, uHTS; Runt-related transcription factor 1 (Homo sapiens) + Core-binding factor subunit beta …; Cerulean-Runt/Venus-CBFb-SMMHC FRET ratio 530/480, 1 h; hit rate 0.74% among 220,000; AID 1434, 2008; inhibition, % at 20 µM;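 active = mean inhibition across duplicate retests at 20 µM reaching about 50%, limit read from the data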;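 also: 0% = DMSO wells and 100% = wells with excess untagged CBFb-SMMHC; inhibitors lower the FRET ratio by blocking Runt binding to CBFb-SMMHC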
Wee1 degr inh: Wee1 degradation inhibitors, primary screen, cell-based, HeLa, Wee1K328M-luciferase, luminescence | Wee1-like protein kinase (Homo sapiens), P30291 | HeLa Luc-Wee1K328M stability; 100% = proteasome inhibitor MG132 effect | reporter increase, % at 5 µM | hit rate 1.2% among 220,000;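 active = activation above the mean of all tested compounds plus 3 SD, set per screening run, cut at about 8.8% in these data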;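 also: cells exposed to compound for 20 h before luminescence read; 0% = DMSO alone and 100% = MG132 at 30 µM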
* hit, by the source's call; ? = inconclusive; nt = no result given. Shown are actives, neighbours in structure and some others; about 3.4% of the full set was active somewhere.

SMILES	HMGR II inh	PHOSPHO1 block	RanGTP-Imp inh	Runt-CBFb FRET	Runt-SMMHC FRET	Wee1 degr inh
CN1CCN(NC(=O)c2cccc3ccccc23)CC1	-3.5	-13.0	1.1	-0.6	-2.0	-0.8
S=c1[nH]nc(Cc2cccc3ccccc23)n1-c1ccccc1	-6.6	94.5*	1.5	3.0	13.2	3.8
Cc1ccc(OCc2nnc(SCC(=O)Nc3ccc4c(c3)OCO4)n2C)cc1	-0.4	34.7	0.7	1.1	0.0	2.0
CCOC(=O)c1cc(S(=O)(=O)NC2CCC(C)CC2)cn1C (stereo unspecified)	nt	64.0*	1.7	nt	nt	nt
Cc1nc(NC(C)c2ccccc2)sc1C(=O)Nc1ccccc1 (stereo unspecified)	1.6	60.9*	9.3	-1.9	-0.3	1.1
CC(C)Nc1nc(NC(C)C)nc(N(C)n2cnnc2)n1	1.5	94.1*	-0.7	-2.1	1.0	1.0
C(=N\n1cnnc1)/c1ccc(N2CCOCC2)s1	-1.6	34.2	9.5	27.6	69.9*	1.7
CCOC(=O)/C=C/C(=O)OCC(=O)Nc1cccc(Br)c1	-2.4	10.8	-3.7	6.3	1.6	-0.4
CCn1c(SCC(=O)NCC2CCCO2)nnc1-c1ccc(Cl)cc1 (stereo unspecified)	-0.7	32.2	25.7*	-1.2	-2.4	0.0
O=C(c1ccc2c(c1)[nH]c(=S)n1c3ccccc3nc21)N1CCN(c2ncccn2)CC1	2.6	27.6	1.7	-0.5	0.7	6.5
CC(=O)Nc1ccc(S(=O)(=O)Nc2cccc(-c3ccc4nncn4n3)c2)cc1	11.2*	27.7	-3.3	3.5	-1.7	0.5
COc1ccc(OCC(=O)Nc2c(C)ccc3nsnc23)cc1	nt	-57.3	0.8	nt	nt	nt
CN(Cc1ccccc1)CC(O)COc1ccc(CNCCCOc2cccnc2)cc1 (stereo unspecified)	-7.7	44.0	-3.2	-2.8	-2.6	8.9*
Oc1ccc(C(c2nnnn2C2CCCC2)N2CCc3ccccc3C2)cc1 (stereo unspecified)	1.1	84.4*	2.5	10.5	8.2	5.4
Cc1occc1C(=O)N/N=C/C=C/c1ccccc1	-2.9	-0.3	-1.8	-1.6	0.4	4.3
CC1=CC(C)C2C(=O)N(CCC[N+](C)(C)C)C(=O)C2C1 (stereo unspecified)	0.2	93.5*	?	-16.6	7.3	-2.0
COc1ccc2c(c1)S/C(=C\C(=O)c1ccncc1)N2C	-1.4	69.5*	1.2	44.7	-33.0	5.3
CN1C(=O)[C@@H]2C[C@@]3([C@@]45C[C@H]6C(=O)N(C)[C@@H](Cc7ccccc7)C(=O)N6[C@@H]4Nc4ccccc45)c4ccccc4N[C@H]3N2C(=O)[C@@H]1Cc1ccccc1	nt	nt	5.5	nt	nt	nt
C=C(C)CC1Nc2ccccc2NC1CC(=C)C (stereo unspecified)	3.3	16.1	-7.9	-13.1	-40.3	0.9
Oc1ccc(-c2n[nH]c(=S)n2Cc2ccco2)cc1	-9.5	99.8*	-1.9	0.0	10.2	2.0
CCn1cc(/C=C(\NC(=O)c2ccccc2)C(=O)N2CCOCC2)c2ccccc21	nt	26.5	3.2	nt	nt	nt
Cc1cc(NC(=O)C(C)SCC(=O)N(C)CC(=O)Nc2ccccc2Br)no1 (stereo unspecified)	nt	nt	2.1	nt	nt	nt
CC1(C)CC2CC(C)(CN2C(=O)COC(=O)CNC(=O)c2ccc(Cl)c(Cl)c2)C1 (stereo unspecified)	-2.2	-6.0	4.9	-3.2	-5.7	10.6*
COc1ccc(CCNC(=O)[C@H](CC(C)C)NC(=O)N2CCn3c2nc2ccccc23)cc1OC	nt	-6.0	-1.5	nt	nt	nt
COc1cc(NC(=O)c2cc3sccc3n2C)cc(OC)c1	-2.5	5.8	1.9	0.9	-2.1	9.0*
SMILES	HMGR II inh	PHOSPHO1 block	RanGTP-Imp inh	Runt-CBFb FRET	Runt-SMMHC FRET	Wee1 degr inh
CCOc1ccc(Nc2cc(C)nc(N3CCOCC3)n2)cc1	-4.7	12.6	?	-0.2	2.1	-3.9
C=C(C)CN1C(=O)C2(OCCO2)c2ccccc21	nt	37.3	2.9	nt	nt	nt
Cc1ccc(Nc2nc3ccccc3nc2-n2nc(C)cc2C)cc1	-1.0	26.2	30.7*	4.3	11.0	-0.5
COc1ccccc1C(=O)Nc1ccnn1C1CCN(C(C)CSC)CC1 (stereo unspecified)	nt	26.3	22.6*	nt	nt	nt
Cc1ccccc1NC(=O)Cc1nc(COC(=O)c2cc(Cl)ccc2O)cs1	nt	22.2	-0.6	nt	nt	nt
COc1ccccc1NC(=O)c1cc(S(=O)(=O)NCc2ccccc2)ccc1F	-3.5	5.4	4.9	-1.6	-4.9	9.2*
Cc1cccc(C(=O)NCC(=O)N2CCOCC2)c1	nt	32.7	7.6	nt	nt	nt
COC(=O)CNC(=O)C1CC(=O)N(CCc2ccc(F)cc2)C1 (stereo unspecified)	nt	41.1	-2.3	nt	nt	nt
Cc1nn2c3c(cnc2c1-c1ccc(Cl)cc1)C(=O)CC(c1ccco1)C3 (stereo unspecified)	nt	-34.4	19.0*	-100.8	-186.0	nt
CCOC(=O)c1c2ccc(OCC(=O)N/N=C/c3ccc(C)cc3)cc2n2ccccc12	2.1	23.8	29.3*	-4.1	77.9	-0.2
Cn1cc(Br)c(C(=O)NN2C(=O)C3C(C2=O)C2C=CC3C23CC3)n1 (stereo unspecified)	-3.7	38.5	6.7	0.3	-3.5	-1.6
COC(=O)Cn1c2ccc(C)cc2c2nc3ccccc3nc21	nt	40.4	19.8*	nt	nt	nt
O=S(=O)(c1ccc(F)cc1)N1CCCN(c2nccc(C(F)(F)F)n2)CC1	nt	27.4	1.7	-1.5	-3.0	9.5*
CCOC(=O)c1c(NC(=O)C2CC(Cl)=CCC2C(=O)O)sc2c1CCCCC2 (stereo unspecified)	nt	37.6	-1.1	nt	nt	nt
COc1ccc(CCn2c(N)c(C(=O)NCc3ccco3)c3nc4ccccc4nc32)cc1OC	-3.5	-53.0	39.1*	7.7	24.7	-1.2
CCS(=O)(=O)c1ccc2oc(SCC(=O)NCCC3=CCCCC3)nc2c1	-7.9	-3.0	2.6	0.3	-1.0	-0.6
CC(C)(C)n1nnnc1C(c1ccc2ncccc2c1)N1CCC(O)CC1 (stereo unspecified)	-1.9	-3.0	3.0	1.4	0.6	6.6
Cc1cc(C(=O)COC(=O)COc2ccc(C#N)cc2)c(C)n1C1CC1	nt	nt	-3.1	nt	nt	nt
CCOc1ccc(CCNC(=O)COC(=O)c2nn(C)c(=O)c3ccccc23)cc1OCC	nt	nt	-0.2	nt	nt	nt
O=C(c1ccc2c(=O)n3c(nc2c1)CCCCC3)N1CCN(c2ccccc2F)CC1	nt	22.8	0.6	nt	nt	nt
S=C(c1ccc(-c2ccc(Cl)cc2Cl)o1)N1CCCCC1	-3.0	25.3	-1.0	11.9	1.4	10.2*
